Assay results as given in PMC2842456 (ACS chemical biology, 2010).

System: wild-type clamp sensor
Assay type: binding
Details: ligand titration with wild-type clamp sensor (Figure 2F)
Method in brief: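 CyPet–clamp–YPet fusion, expressed in E. coli BL21(DE3) and Ni-affinity purified, used at 140 nM unless noted. Titrated with SUMO fusions (target-peptide fusion, bare SUMO, unrelated-peptide fusion). Samples were degassed, then incubated 30 min at 25 °C in the dark. Excitation 415 nm; FRET ratio taken as 527/475 nm emission, plotted against ligand concentration.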

Molecule	Effect on the FRET ratio of the wild-type sensor (in words)
GGDVHVNATYVNVKSVA [SUMO fused with an unrelated peptide]	no significant effect on the FRET ratio
SUMO without an attached peptide: yeast SUMO with no attached peptide (protein, UniProt Q12306 2-98, looked up) Ubiquitin-like protein SMT3: SDSEVNQEAKPEVKPEVKPETHINLKVSDGSSEIFFKIKKTTPLRRLMEAFAKRQGKEMDSLRFLYDGIRIQADQTPEDLDMEDNDIIEAHREQIGG	no significant effect on the FRET ratio
